“And” between values parts separate entries of the source, which are not always exact repeats. Identical values can stand only once.
Assays:
IP3R1^R504Q = IP3R1^R504Q (Rattus norvegicus, UniProt P29994, DEL318-332/R504Q); assay: Ca2+ release from permeabilized DT40 cells expressing only IP3R1^R504Q; type: cell-based
[1] = biological target: IBC (IP3-binding core, residues 224–604 of IP3R1) (Rattus norvegicus, UniProt P29994); assay: Equilibrium-competition 3H-IP3 binding to the IBC; settings: CLM
How it was run: (§1)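 His6-tagged rat IP3R1 IBC (residues 224–604, S1 site included), wild type or point mutant, expressed in E. coli BL21(DE3) (0.5 mM IPTG, 20 h, 15°C). Lysate (~1–10 µg protein) incubated 5 min at 4°C in CLM (pH 7.0, free Ca2+ 220 nM) with 3H-IP3 (0.75–3 nM) and competitor. PEG/γ-globulin precipitation, scintillation counting. Hill fit; Kd by Cheng–Prusoff; ΔpKd from log differences.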

[2] = biological target: NT^R568Q fragment of IP3R1 (Rattus norvegicus, UniProt P29994, DEL318-332/R568Q); assay: Equilibrium-competition 3H-IP3 binding to NT^R568Q
How it was run: (§2)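 Rat IP3R1 N-terminal fragment (residues 1–604, lacking S1 site), His6-tagged, wild type or point mutant, expressed in E. coli BL21(DE3) as bacterial lysate (~1–10 µg protein). Competed against 1.5 nM 3H-IP3 for 5 min at 4°C in TEM (50 mM Tris, 1 mM EDTA, pH 8.3) or, for wild-type NT only, CLM (pH 7.0). Counted after PEG precipitation. Hill fit; Kd by Cheng–Prusoff; ΔpKd from log values.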

[3] = biological target: NT (residues 1–604) of IP3R1 (Rattus norvegicus, UniProt P29994, DEL318-332); assay: Equilibrium-competition 3H-IP3 binding to the NT fragment; settings: for Binding ΔpKd, IP3 / AdA: pair IP3 / AdA
How it was run: as §2

[4] = biological target: rat IP3R1 (recombinant, expressed in DT40 cells) (Rattus norvegicus, UniProt P29994); assay: Ca2+ release from intracellular stores of permeabilized DT40-IP3R1 cells; type: cell-based; settings: for fold more potent than IP3 in functional assays: Ca2+ release, relative to IP3
IP3R1^R568Q = IP3R1^R568Q (Rattus norvegicus, UniProt P29994, DEL318-332/R568Q); assay: Ca2+ release from permeabilized DT40 cells expressing only IP3R1^R568Q; type: cell-based
How it was run: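 Mag-fluo-4 AM (20 µM, 1 h, 20°C) loaded into DT40 cells lacking endogenous IP3R and stably expressing mutant rat IP3R1. Cells were saponin-permeabilized (10 µg·mL−1) into Mg2+-free CLM with 10 µM FCCP, free Ca2+ ~220 nM. Stores were loaded with 1.5 mM MgATP before test compound was added. Fluorescence was read at 485/520 nm, 20°C. Release is a fraction of ATP-dependent uptake, Hill-fitted for EC50, with ΔpEC50 versus wild type from log values. Three determinations per experiment, 4–6 experiments.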

[5] = biological target: IBC^R568Q fragment of IP3R1 (Rattus norvegicus, UniProt P29994, R568Q); assay: Equilibrium-competition 3H-IP3 binding to IBC^R568Q
How it was run: as §1

full-length IP3R1 = full-length IP3R1 (Rattus norvegicus, UniProt P29994); type: binding; settings: full-length IP3R1, TEM
[6] = biological target: NT^R504Q fragment of IP3R1 (Rattus norvegicus, UniProt P29994, DEL318-332/R504Q); assay: Equilibrium-competition 3H-IP3 binding to NT^R504Q; settings: TEM
How it was run: as §2

IP3R = settings: recalculated from published data; ref Takahashi et al., 1994a,b,c; cited from earlier work
[7] = biological target: IBC^R504Q fragment of IP3R1 (Rattus norvegicus, UniProt P29994, R504Q); assay: Equilibrium-competition 3H-IP3 binding to IBC^R504Q; settings: CLM
How it was run: as §1

rat IP3R1 (recombinant, expressed in DT40 cells), sequence (P29994 1-2735 isoform P29994-2): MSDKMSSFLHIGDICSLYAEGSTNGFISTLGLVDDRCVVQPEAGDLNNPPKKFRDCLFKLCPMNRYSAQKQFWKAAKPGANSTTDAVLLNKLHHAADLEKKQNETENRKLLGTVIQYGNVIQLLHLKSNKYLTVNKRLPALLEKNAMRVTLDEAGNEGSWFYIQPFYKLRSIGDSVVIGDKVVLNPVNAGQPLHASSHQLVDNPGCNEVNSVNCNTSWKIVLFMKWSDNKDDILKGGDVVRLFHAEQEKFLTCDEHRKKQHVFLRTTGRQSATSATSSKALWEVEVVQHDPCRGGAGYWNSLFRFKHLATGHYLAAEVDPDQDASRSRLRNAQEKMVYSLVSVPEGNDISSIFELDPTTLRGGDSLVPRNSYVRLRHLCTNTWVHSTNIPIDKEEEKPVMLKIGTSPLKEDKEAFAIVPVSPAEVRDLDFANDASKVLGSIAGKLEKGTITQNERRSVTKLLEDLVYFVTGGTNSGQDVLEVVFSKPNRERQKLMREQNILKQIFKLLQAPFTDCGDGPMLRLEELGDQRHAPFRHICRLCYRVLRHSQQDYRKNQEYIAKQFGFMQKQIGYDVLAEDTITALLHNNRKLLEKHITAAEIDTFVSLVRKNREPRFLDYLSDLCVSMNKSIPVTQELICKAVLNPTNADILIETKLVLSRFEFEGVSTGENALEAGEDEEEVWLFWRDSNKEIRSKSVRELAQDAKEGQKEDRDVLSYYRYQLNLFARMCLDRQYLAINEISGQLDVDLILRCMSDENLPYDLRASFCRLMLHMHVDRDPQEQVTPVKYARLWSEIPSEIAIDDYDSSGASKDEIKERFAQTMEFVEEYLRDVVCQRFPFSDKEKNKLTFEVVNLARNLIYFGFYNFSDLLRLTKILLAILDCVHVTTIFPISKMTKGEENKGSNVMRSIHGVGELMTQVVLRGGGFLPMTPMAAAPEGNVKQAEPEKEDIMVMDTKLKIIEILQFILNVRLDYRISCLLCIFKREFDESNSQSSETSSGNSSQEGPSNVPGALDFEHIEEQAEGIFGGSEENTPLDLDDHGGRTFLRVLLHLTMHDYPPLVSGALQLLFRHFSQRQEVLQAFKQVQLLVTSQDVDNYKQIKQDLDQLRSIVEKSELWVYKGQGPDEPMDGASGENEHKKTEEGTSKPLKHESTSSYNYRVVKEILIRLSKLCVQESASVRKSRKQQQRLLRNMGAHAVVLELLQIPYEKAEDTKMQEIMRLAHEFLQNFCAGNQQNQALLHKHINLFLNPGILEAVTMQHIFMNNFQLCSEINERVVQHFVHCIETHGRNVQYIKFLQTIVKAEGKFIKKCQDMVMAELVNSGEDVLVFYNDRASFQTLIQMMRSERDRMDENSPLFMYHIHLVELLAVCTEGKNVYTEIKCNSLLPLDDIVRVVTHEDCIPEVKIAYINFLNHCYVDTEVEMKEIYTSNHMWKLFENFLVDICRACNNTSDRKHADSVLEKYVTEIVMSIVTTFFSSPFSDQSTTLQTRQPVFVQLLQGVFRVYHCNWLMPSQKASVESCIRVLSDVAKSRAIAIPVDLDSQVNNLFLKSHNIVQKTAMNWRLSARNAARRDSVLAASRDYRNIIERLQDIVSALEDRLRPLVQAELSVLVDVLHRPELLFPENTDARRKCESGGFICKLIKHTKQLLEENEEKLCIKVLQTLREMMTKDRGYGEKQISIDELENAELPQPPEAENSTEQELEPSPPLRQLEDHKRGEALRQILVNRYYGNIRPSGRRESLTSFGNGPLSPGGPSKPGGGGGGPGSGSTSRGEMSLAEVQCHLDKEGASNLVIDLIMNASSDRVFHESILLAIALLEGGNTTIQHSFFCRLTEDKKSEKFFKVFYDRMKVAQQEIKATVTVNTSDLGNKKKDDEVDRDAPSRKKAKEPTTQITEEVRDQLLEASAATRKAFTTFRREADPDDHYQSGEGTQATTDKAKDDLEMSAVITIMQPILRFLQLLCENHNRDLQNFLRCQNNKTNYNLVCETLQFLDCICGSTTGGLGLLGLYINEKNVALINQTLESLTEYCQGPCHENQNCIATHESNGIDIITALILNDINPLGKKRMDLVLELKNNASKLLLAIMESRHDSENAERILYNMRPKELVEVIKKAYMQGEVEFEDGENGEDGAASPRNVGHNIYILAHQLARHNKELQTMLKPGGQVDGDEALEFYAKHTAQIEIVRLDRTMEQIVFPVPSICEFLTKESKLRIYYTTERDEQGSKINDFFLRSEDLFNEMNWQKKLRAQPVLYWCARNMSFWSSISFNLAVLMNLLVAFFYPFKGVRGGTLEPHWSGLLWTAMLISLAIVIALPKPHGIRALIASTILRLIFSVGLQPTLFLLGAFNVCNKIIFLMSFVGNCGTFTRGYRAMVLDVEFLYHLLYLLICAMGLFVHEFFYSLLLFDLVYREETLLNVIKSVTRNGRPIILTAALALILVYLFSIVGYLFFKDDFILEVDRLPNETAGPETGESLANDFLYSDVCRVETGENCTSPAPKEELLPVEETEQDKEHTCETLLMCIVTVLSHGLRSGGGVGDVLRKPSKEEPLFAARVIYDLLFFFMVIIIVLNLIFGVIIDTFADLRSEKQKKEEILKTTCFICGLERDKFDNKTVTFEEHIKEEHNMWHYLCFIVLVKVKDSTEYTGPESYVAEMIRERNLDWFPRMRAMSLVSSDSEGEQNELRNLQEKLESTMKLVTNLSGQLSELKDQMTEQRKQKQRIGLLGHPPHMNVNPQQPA
NT (residues 1–604) of IP3R1, sequence (P29994 1-589 isoform P29994-2 limits assumed, stated change not applied): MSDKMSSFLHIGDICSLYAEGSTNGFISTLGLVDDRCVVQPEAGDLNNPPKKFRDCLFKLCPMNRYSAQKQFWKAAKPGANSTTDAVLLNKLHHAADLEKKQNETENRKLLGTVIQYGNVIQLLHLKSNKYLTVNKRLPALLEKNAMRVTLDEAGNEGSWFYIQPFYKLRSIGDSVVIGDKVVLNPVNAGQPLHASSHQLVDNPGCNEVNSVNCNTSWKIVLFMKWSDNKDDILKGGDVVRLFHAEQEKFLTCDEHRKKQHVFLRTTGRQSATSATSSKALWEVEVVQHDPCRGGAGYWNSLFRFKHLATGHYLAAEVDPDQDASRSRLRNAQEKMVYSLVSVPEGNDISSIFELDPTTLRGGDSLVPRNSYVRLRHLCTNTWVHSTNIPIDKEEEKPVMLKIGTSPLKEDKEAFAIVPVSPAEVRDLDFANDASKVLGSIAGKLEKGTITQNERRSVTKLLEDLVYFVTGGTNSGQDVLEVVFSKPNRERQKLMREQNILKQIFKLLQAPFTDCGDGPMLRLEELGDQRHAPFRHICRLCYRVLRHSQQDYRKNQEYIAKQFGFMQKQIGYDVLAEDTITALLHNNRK
IBC^R568Q fragment of IP3R1, sequence (P29994 224-604 R568Q): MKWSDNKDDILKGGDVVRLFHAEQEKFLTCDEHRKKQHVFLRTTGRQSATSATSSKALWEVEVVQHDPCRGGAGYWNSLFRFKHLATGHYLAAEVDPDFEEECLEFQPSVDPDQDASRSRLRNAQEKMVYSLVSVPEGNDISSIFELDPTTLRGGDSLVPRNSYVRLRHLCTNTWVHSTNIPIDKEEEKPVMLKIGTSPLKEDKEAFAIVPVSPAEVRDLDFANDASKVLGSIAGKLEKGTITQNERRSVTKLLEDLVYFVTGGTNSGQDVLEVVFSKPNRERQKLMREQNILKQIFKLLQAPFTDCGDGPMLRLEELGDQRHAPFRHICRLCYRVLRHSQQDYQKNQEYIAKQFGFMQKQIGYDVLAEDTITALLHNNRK
IBC^R504Q fragment of IP3R1, sequence (P29994 224-604 R504Q): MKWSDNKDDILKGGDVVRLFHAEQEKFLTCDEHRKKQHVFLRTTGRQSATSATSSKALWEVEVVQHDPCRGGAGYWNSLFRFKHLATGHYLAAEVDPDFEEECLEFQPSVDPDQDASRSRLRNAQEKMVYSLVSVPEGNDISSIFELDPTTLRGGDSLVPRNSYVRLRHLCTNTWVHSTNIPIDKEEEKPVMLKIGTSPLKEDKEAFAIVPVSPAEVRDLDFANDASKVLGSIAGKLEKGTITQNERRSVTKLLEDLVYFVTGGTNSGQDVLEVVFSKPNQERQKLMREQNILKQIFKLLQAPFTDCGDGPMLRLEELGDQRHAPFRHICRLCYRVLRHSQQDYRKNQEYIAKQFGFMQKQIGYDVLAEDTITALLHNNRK
IBC (IP3-binding core, residues 224–604 of IP3R1), sequence (P29994 224-604): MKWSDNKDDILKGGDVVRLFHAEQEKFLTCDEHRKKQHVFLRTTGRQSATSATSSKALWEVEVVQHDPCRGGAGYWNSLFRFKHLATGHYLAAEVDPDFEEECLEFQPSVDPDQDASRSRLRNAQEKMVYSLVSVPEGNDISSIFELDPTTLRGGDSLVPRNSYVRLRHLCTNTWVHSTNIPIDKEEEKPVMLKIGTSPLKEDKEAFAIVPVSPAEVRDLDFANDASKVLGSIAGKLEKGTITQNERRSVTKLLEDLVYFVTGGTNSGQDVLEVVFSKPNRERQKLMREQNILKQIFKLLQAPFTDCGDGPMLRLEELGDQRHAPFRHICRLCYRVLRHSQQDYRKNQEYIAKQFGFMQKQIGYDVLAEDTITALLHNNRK
NT^R568Q fragment of IP3R1, sequence (P29994 1-589 isoform P29994-2 R553Q limits assumed): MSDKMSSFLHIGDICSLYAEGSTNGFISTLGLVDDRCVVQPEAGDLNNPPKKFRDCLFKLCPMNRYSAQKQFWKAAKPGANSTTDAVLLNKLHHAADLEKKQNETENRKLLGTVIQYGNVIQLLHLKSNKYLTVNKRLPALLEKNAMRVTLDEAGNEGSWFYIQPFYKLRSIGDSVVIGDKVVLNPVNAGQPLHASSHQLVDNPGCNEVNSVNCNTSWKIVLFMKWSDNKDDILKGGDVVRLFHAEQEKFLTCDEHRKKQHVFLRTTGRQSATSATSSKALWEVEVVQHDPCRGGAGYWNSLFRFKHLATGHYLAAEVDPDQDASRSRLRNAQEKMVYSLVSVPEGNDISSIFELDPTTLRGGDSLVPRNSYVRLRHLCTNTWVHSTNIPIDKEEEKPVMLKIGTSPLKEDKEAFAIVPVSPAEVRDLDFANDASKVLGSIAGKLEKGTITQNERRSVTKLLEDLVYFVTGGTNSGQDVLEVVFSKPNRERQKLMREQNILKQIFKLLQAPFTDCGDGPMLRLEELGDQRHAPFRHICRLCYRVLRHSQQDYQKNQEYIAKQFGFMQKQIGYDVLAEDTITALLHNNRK

Nc1ncnc2c1ncn2[C@@H]1O[C@H](CO)[C@@H](O[C@H]2O[C@H](CO)[C@@H](OP(=O)(O)O)[C@H](OP(=O)(O)O)[C@H]2O)[C@H]1OP(=O)(O)O [AdA, adenophostin A]
EC50 (IP3R1^R504Q): 604 nM
Relative potency ΔpEC50, R504Q / wild-type IP3R1 (IP3R1^R504Q; Ca2+ release, IP3R1^R504Q vs IP3R1): 2.29 ± 0.06
Ca2+ release nHill ± SEM (IP3R1^R504Q; IP3R1^R504Q): 1.3 ± 0.2
Release (%) (IP3R1^R504Q; maximal Ca2+ release, IP3R1^R504Q): 61 ± 3%
fold greater affinity than IP3 [1]: ~20 fold
nHill ± SEM [1]: 1.3 ± 0.3
Kd ([1]; Kd): 0.31 nM
Binding ΔpKd, IP3 / AdA ([1]; pair IP3 / AdA): 1.37 ± 0.07
Kd [2]: 2.81 nM
nHill ± SEM ([2]; NT^R568Q, TEM): 1.3 ± 0.2
nHill ± SEM ([3]; CLM): 1.3 ± 0.2
Kd ([3]; Kd, CLM): 3.44 nM
fold greater affinity than IP3 ([3]; TEM): about 15 fold
nHill ± SEM ([3]; TEM): 1.0 ± 0.1
Kd ([3]; pKd ± SEM, TEM): 0.141 nM
Binding ΔpKd, IP3 / AdA ([3]; CLM): 1.14 ± 0.21
Binding ΔpKd, IP3 / AdA ([3]; TEM): 1.18 ± 0.12
EC50 ([4]; Ca2+ release EC50, DT40 cells expressing wild-type IP3R1): 3 nM
EC50 ([4]; Ca2+ release pEC50 ± SEM, permeabilized DT40-IP3R1 cells, CLM): 3.09 nM
fold more potent than IP3 in functional assays ([4]; CLM): ~12 fold
fold more potent than IP3 in functional assays ([4]; CLM, listed as Adenophostin A): at least 12 fold
Ca2+ release, Release (%) ([4]; maximal Ca2+ release, fraction of ATP-dependent uptake, wild-type IP3R1): 78 ± 3%
Ca2+ release ΔpEC50, IP3 / AdA ([4]; pair IP3 / AdA, DT40-IP3R1 cells): 1.09 ± 0.05
Ca2+ release nHill ± SEM ([4]; permeabilized DT40-IP3R1 cells, CLM): 1.4 ± 0.1
EC50 (IP3R1^R568Q): 20 nM
Relative potency ΔpEC50, R568Q / wild-type IP3R1 (IP3R1^R568Q; Ca2+ release, IP3R1^R568Q vs IP3R1): 0.81 ± 0.07
fold reduction of potency in IP3R1^R568Q cells (IP3R1^R568Q; Ca2+ release, vs wild-type IP3R1): sixfold
Ca2+ release nHill ± SEM (IP3R1^R568Q; IP3R1^R568Q): 1.0 ± 0.2
Release (%) (IP3R1^R568Q; maximal Ca2+ release, IP3R1^R568Q): 53 ± 3%
Kd [5]: 9.48 nM
Relative affinity ΔpKd, R568Q / wild-type IBC ([5]; IBC^R568Q vs IBC, CLM): 1.49 ± 0.11
fold reduction of affinity by the R568Q mutation ([5]; IBC^R568Q vs IBC, CLM): ~30 fold and 31 fold
nHill ± SEM ([5]; IBC^R568Q, CLM): 1.3 ± 0.6
Binding nHill ± SEM (full-length IP3R1): 1.5 ± 0.1
Kd ([6]; Kd): 16.5 nM
nHill ± SEM [6]: 0.9 ± 0.1
fold greater affinity than IP3 (IP3R): about 18 fold
Relative affinity ΔpKd, R504Q / wild-type IBC ([7]; IBC^R504Q vs IBC): 2.55 ± 0.05
fold reduction of affinity by the R504Q mutation ([7]; IBC^R504Q vs IBC): 353 fold
nHill ± SEM ([7]; IBC^R504Q): 1.5 ± 0.2
Kd ([7]; Kd, IBC^R504Q): 149 nM

Source: PMC2998688 (British Journal of Pharmacology, 2010)
